NALP1 inh = inhibitors of NALP1 inflammasome in yeast. S. cerevisiae NALP1/ASC/caspase-1 growth, X-gal OD620, 72 h. inhibition, % at 10 µM. 280,000 compounds, 0.61% hits; in the data active = inhibition mostly above about 24%, no sharp cut-off; inactive = mostly below about 32%
Calb FLC = C. albicans growth modulation with fluconazole; 300,000 compounds, 0.57% hits; growth inhibition, % (test concentration not listed); C. albicans CaCi-2 + fluconazole, Alamar Blue growth, 48 h; AID 1979;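 active = growth inhibition above about 58% in most replicates, limit read from the data, passing the limit was not always enough; inconclusive = exactly half the replicates above a set limit; inactive = most replicates below a set limit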;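 note: all wells also contain fluconazole at 8 µg/ml as a sub-toxic cotreatment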
T cruzi inh = blocks replication of Trypanosoma cruzi. AID 1885. T. cruzi beta-gal in NIH3T3, luminescence, 90 h. 300,000 compounds, 1.4% hits. inhibition, % (no concentration beside the values);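 active = mean inhibition across valid replicates above about 55%, limit read from the data; inconclusive = mean below that limit but half or more replicates reach it; inactive = mean below it, under half of replicates reach it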;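 note: signal also drops with host cell toxicity which is not excluded here; higher percent means less beta-gal luminescence so fewer parasites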
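Material: NIH/3T3 host cells with β-galactosidase reporter T. cruzi; Input: 5,000 host fibroblasts per well; Medium: DMEM, 2% fetal bovine serum; Compound: 50 nL DMSO compound solution per well; Schedule: 3 h host attachment, then at least 90 h co-culture; Detection: luminescent β-galactosidase signal after 60 min lysis.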
PolyA inh = inhibitors of polyadenylation in S. cerevisiae. S. cerevisiae SKY197-pL101 polyadenylation reporter, beta-gal luminescence; efflux-impaired pdr1/pdr3 knockout yeast; score 100 = 6 SD above DMSO. 300,000 compounds, 0.02% hits. activity score, % at 12 µM;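 active = lowest replicate activity score at least 50, where 100 means six control SD above control mean; inconclusive = lowest score under 50 but half or more replicates reach 50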;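 note: yeast exposed to compound for 9 h at 30 °C; higher score means more reporter readthrough which indicates perturbed polyadenylation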
NLRP3 yeast inh = blocks the NALP3 inflammasome reconstituted in yeast; Yeast reconstituted NLRP3/ASC/caspase-1, beta-gal luminescence, 24 h; 330,000 compounds, 0.39% hits; AID 2825; inhibition, % at 10 µM;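 active = inhibition of 50% or more; inactive = inhibition below 50%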
L major viab = Leishmania major promastigote growth inhibition | Leishmania major promastigotes, resazurin fluorescence viability | inhibition, % at 10 µM | AID 1063 | 200,000 compounds, 9% hits; in the data active = inhibition above about 50%;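 note: promastigotes grown with compound for 44 hours at 28 °C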
Numbers stand for hits; . = inactive; ? = inconclusive; / = no result shown. The full list was thinned out, with hits kept by preference.

SMILES	NALP1 inh	Calb FLC	T cruzi inh	PolyA inh	NLRP3 yeast inh	L major viab
COc1cccc(OCC(O)CN2CCC(C)CC2)c1 (configuration not stated)	.	.	.	.	.	71.4
N=c1occ(C(=O)c2cc(F)ccc2O)cc1C(=O)NC1CCCCC1	.	.	.	.	.	69.7
C/C=C/c1ccc(OCCCCOc2ccc(OC)cc2)c(OC)c1	.	.	.	.	.	.
Cc1c(NC(=O)Nc2cccc(Cl)c2Cl)c(=O)n(-c2ccccc2)n1C	.	.	.	.	.	/
Cc1ccc(NC(=O)C(C)Sc2nc(-c3ccccc3)cc(=O)[nH]2)cc1 (configuration not stated)	.	.	.	.	.	/
Cc1cc(C)n(-c2cc(N3CCN(S(=O)(=O)c4ccc(C)c(C)c4)CC3)ccc2[N+](=O)[O-])n1	.	.	.	.	.	.
CN1CCc2c(c3ccccc3n2Cc2ccccc2)C1	.	.	.	.	.	100
COc1ccccc1CNC(=O)COC(=O)CNS(=O)(=O)c1ccc(C)cc1	.	.	.	.	.	/
O=C(N/N=C/c1ccc(Cl)cc1Cl)c1ccncc1	.	.	.	.	.	/
Cc1n[nH]c(=O)c2c(NC(=O)CSc3nncn3C(C)C)oc(C)c12	/	/	/	/	.	/
CCOc1ccc(NS(=O)(=O)c2c(C)nc3sc(CC)nn3c2=O)cc1	.	/	/	/	.	/
C=C1CCC2C(C)(C)[C@@H](O)CC[C@@]2(C)[C@@H]1COc1ccc2ccc(=O)oc2c1 (some centres not stated)	.	.	.	.	.	/
O=C(Nc1nnc(-c2ccncc2)s1)Nc1ccccc1F	.	.	.	.	.	60
COc1ccc(-c2cn3c(n2)CCC3)cc1	.	.	.	.	.	.
COc1ccccc1NS(=O)(=O)c1cc(NC(=O)Nc2ccccc2)ccc1N1CCCCC1	.	/	/	/	/	91
CN1CCN(CC(O)COC(c2ccc(Cl)cc2)c2ccc(Cl)cc2)CC1 (configuration not stated)	.	.	.	.	.	/
CC(C(=O)NCC1CCCCC1)N1CCN(S(=O)(=O)/C=C/c2ccccc2)CC1 (configuration not stated)	.	.	.	.	.	99
O=C(Nc1ccc(Br)cc1F)c1ccc2c(c1)N(Cc1ccccc1)C(=O)CS2=O (configuration not stated)	.	.	.	.	.	100
COc1ccccc1N1CCN(C(=O)C2CCC(Cn3c(=S)[nH]c4ccccc4c3=O)CC2)CC1 (configuration not stated)	.	.	.	.	.	64
CCc1ccc(OCC(O)CN2CCCC2)cc1 (configuration not stated)	.	.	.	.	.	/
COC(=O)c1cc2cc(NS(=O)(=O)c3ccc(C)cc3)ccc2s1	.	.	.	.	.	100.3
CC(C)(C)c1ccc(C(=O)OCCNC(=O)c2c(Cl)nc3ccccn23)cc1	.	.	.	.	.	75.6
c1ccc(-c2cc(-c3nc4ccccc4[nH]3)c3ccccc3n2)cc1	.	?	55	.	.	.
Cc1cccc(NC(=O)CSc2nnc(-c3ccco3)c(-c3ccco3)n2)c1C	.	.	.	.	.	87
CC(NC(=O)CNC(=O)C1CCCCC1)c1cccc(Cl)c1 (configuration not stated)	.	.	.	.	.	/
SMILES	NALP1 inh	Calb FLC	T cruzi inh	PolyA inh	NLRP3 yeast inh	L major viab
COC(=O)[C@]1(Cc2ccccc2)N[C@H](CN(C)C(=O)c2ccccc2)[C@@H]2C(=O)N(Cc3ccccc3)C(=O)[C@@H]21	/	/	/	/	.	/
Cc1ccc(Nc2cc(C)nc(-c3ccccc3)n2)cc1	.	.	.	.	.	/
CN1CCN(CC(=O)n2c3c(c4ccccc42)CCCC3)CC1	.	.	.	.	.	75
C=CCn1c(=N)n(CC(O)COc2ccccc2OC)c2ccccc21 (configuration not stated)	.	.	.	.	.	.
O=C(Cc1cccs1)N/N=C\c1ccc([N+](=O)[O-])s1	.	.	84	.	.	100
Cc1ccc(-c2nnn3c2nc(NCCc2ccc(S(N)(=O)=O)cc2)c2ccccc23)cc1	.	.	.	.	.	72.6
CC1CCCC(NC(=O)COC(=O)c2ccc3c(c2)OCCO3)C1C (configuration not stated)	/	/	/	/	.	/
O=C(O)c1cccc(Oc2ccc([N+](=O)[O-])cc2)c1	.	/	/	/	/	59
COCCNC(=O)C(C)OC(=O)c1cc2sccc2n1C (configuration not stated)	.	.	.	.	.	.
Cc1cccc2c(=O)c(Br)c(C)n(Cc3ccccc3)c12	.	.	.	.	.	.
COc1ccccc1N1CCN(C(c2cccs2)C(C)NC(=O)c2ccco2)CC1 (configuration not stated)	.	.	.	.	.	/
CC(C)c1nnc(NC(=O)CCC(=O)N2CCN(c3ccccc3F)CC2)s1	.	.	.	.	.	/
CC(Oc1ccc(NC(=O)c2ccco2)cc1)C(=O)N1c2ccccc2CC1C (configuration not stated)	.	.	.	.	.	58
CN(C)c1ccc(C(=O)c2ccccc2)cc1	.	.	.	.	.	.
CCOC(=O)c1sc(Nc2ccccc2)nc1C	.	.	.	.	.	.
C=CCN1C(=O)c2ccc(C(=O)N(CC)CC(=O)Nc3ccc(OC)cc3)cc2C1=O	/	.	.	.	.	/
CC(C)(C)c1ccc(C(CC(=O)O)NC(=O)Cc2ccc(Cl)cc2)cc1 (configuration not stated)	.	.	.	.	.	/
Cc1cc(C)n2nc(C(=O)OCC(=O)NCc3ccccc3)nc2n1	/	/	/	/	.	/
Cc1ccc2nc(-c3ccc(NS(=O)(=O)c4ccc(F)cc4)cc3)sc2c1	.	.	.	.	.	64.7
CCOC(=O)c1c(C)oc2c1c(C(c1cccnc1)N1CCCCC1)c(O)c1ccccc12 (configuration not stated)	.	.	.	.	.	98
COc1ccc(C)cc1NC(=O)CN1CCN(C/C=C/c2ccccc2)CC1	.	.	.	.	.	86.2
CCOc1ccccc1NC(=O)C(OC(=O)C1CC1)c1ccccc1 (configuration not stated)	/	.	.	.	.	/
Cc1nn(C)c(Oc2ccccc2)c1CCNS(=O)(=O)c1ccccc1	.	.	.	.	.	.
COc1ccc(CC2(CO)CCN(Cc3cccnc3)CC2)cc1	.	.	.	.	.	89
CN=C(Nc1ccc(C)c(C)c1)SC1CC(=O)N(c2ccc(OC)cc2)C1=O (configuration not stated)	.	.	.	.	.	74
CCCn1c(CC)nc([N+](=O)[O-])c1Sc1ccc(F)cc1	.	113	.	.	.	.

Bioassay records as filed in PubChem.
